# Fewer inactive variants are shown than the library holds.
# B1: tRNA (parent)
# chain: GUUCCGUUGGCGUAAUGGUAACGCGUCUCCCUCCUAAGGAGAAGACUGCGGGUUCGAGUCCCGUACGGAACG
# Variants of: B1
# Assay: yeast fitness relative to wild type (ratio to wild type); higher = fitter; tRNA-Arg(CCU), competitive growth, 37 C, YPD
# In short: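 The tRNA-Arg(CCU) gene variants were made by chemical synthesis with a 3% per-site mutation rate at 69 sites and inserted at the native genomic locus of Saccharomyces cerevisiae. After pooling, the strains were competed in YPD at 37°C for 24 hours in six parallel replicates. Gene amplicons from the start population and each end population were read by 100-nucleotide paired-end sequencing, and Darwinian fitness relative to wild type was taken from genotype frequency changes. Genotypes needed ≥ 100 starting reads, and estimates < 0.5 were set to 0.5.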
row,Variant,yeast fitness
1,A36U G58C A65U,≤ 0.5
2,A15U A20G C46G C61A,≤ 0.5
3,A20G C31A G68A,0.575
4,A37G A43U A65C,0.627
5,C4G G18A A57C,≤ 0.5
6,C34G G68U,0.638
7,G25A G41A G67A,0.59
8,C61G A65C,0.658
9,A37C A43U G63A,0.666
10,G25C C29A U32A A65U,≤ 0.5
11,A14G G39A A43U,0.643
12,A40U G52C C60G,≤ 0.5
13,U8A C24U A40U A42C A45U,0.563
14,A20U G25C,0.885
15,U3C A36U C62U,0.553
16,G12C A15U C24A C61U,≤ 0.5
17,C11U A20C C29A C31U U32C A65C,≤ 0.5
18,U59C C61A C66A,≤ 0.5
19,A14C C24U A57G C60U G68C,≤ 0.5
20,U26G G51A A65G,0.599
21,C4A G18C C31U A57G U64C,≤ 0.5
22,U3C C11A G25A C46G A57U,0.504
23,G23C U53A,0.55
24,G25C C27G C46G C55A,≤ 0.5

row,Variant,yeast fitness
1,G6A U32A A37U A43C G48C,≤ 0.5
2,U26C C27G C33G A37U G41A A57G C62G,≤ 0.5
3,C5A G38A U47C,0.599
4,A20G U26C A65C,0.704
5,C24G A42U,0.559
6,A14U G56A,0.619
7,A21C C34A A37G,0.513
8,G25C C31G,0.704
9,C30U U59G,0.898
10,U26G U47C G51A,0.559
11,A21C U26G A65G A69C,≤ 0.5
12,U59A G68U,0.769
13,C22U U47A G63A,0.503
14,C11A A15U A21U A36C A37U C55U,≤ 0.5
15,A36C G44U,≤ 0.5
16,C31U G48C G67C,0.649
17,A14G G23A C49A,≤ 0.5
18,C31U A40G G48C,0.559
19,U3C G48C C66U,0.761
20,G23C A36U C46G C60U,0.591
21,C11U A20U A36G C55G,≤ 0.5
22,C27A C55U C66A,≤ 0.5
23,C24G G63A,0.554
24,G6C C46U A57C,≤ 0.5

row,Variant,yeast fitness
1,A14U C29G A57G U59G C62G C66U,≤ 0.5
2,U19A A36U G50U C61U,≤ 0.5
3,G10U G17A G25C C29A G52A,≤ 0.5
4,A15U G18C G41A A69C A70G,≤ 0.5
5,U7G A36G A45G C49U,0.641
6,A37G A40C,0.685
7,C66U,0.968
8,A40C U59G C60G,≤ 0.5
9,C34G C62G,0.559
10,A15U C49G A70G,0.576
11,C11G A14U A36U G38C C55U G56C,≤ 0.5
12,U16G C31G C61A C66U,≤ 0.5
13,A15C C31U G38A G56C A70U,0.581
14,U26C C31A C66G,≤ 0.5
15,U2C U35A C55A C66A,0.521
16,G9C C46U A65U A69U,≤ 0.5
17,G9A C31A A42C,0.54
18,G39A G52C,0.612
19,C29U C55G G68C,≤ 0.5
20,A15C,0.904
21,C33G A42G G52A A70U,≤ 0.5
22,C5G A20U G51C C61G A65U A70C,0.565
23,C4U A20G A45U C61A C62U,0.546
24,C29U U54A,0.627

row,Variant,yeast fitness
1,A21C C27A U28A A45G A69C,≤ 0.5
2,U8C C27A,0.791
3,U16A C60G G67A,≤ 0.5
4,C5G C11U C34A U47A,0.528
5,G10A C29G,0.522
6,C5G A14U G67A A69G,0.503
7,U54G A57U A65U,≤ 0.5
8,C4A G9C C11G A45C,0.508
9,G9A C22G C31U A65C C66A,≤ 0.5
10,C5G U26C A43G U47C,≤ 0.5
11,G10C U26G C27G U32A A40U,≤ 0.5
12,U7A G51A G52A A70G,≤ 0.5
13,U7A U53A A65C A70G,≤ 0.5
14,A20G C24U C33U A43C C55A U59C,0.539
15,C33U A36C A43G A57U,≤ 0.5
16,U7A A40C,0.724
17,G12C A69C,0.806
18,U3A G44A,0.807
19,U32G G56C,≤ 0.5
20,U13G A37C U47A A70G,≤ 0.5
21,A14G C24U G52A C60U,≤ 0.5
22,U16G A36U,0.589
23,A20U C24G C31A G58C,0.504
24,A20G G48A C49G,0.635

row,Variant,yeast fitness
1,A37G C55A G67A,≤ 0.5
2,G23C G25A,0.818
3,C11G C30U A37C C46U A57C,≤ 0.5
4,C4G G17A G50A C55U G67C,≤ 0.5
5,A20U C62G,0.682
6,C5U U26A G48C A57G,≤ 0.5
7,U26C U64A,0.699
8,U16A C24U G44C C61U C66U,≤ 0.5
9,U7A A15U G63A G67A,≤ 0.5
10,G9C A37U,0.663
11,A42U C55U,0.709
12,A15G A21C C24U,≤ 0.5
13,G9A U26A A43U A65U,0.562
14,U54G C61U G67C,≤ 0.5
15,G17A U28C A42C C62U A70U,≤ 0.5
16,U13A G63A,0.853
17,U28A C31G C55A G68C,≤ 0.5
18,U26A C30A A37C A43U G51C,0.595
19,U26C U32C A70G,0.659
20,G44C G56A A57G,0.543
21,G25A U32A,0.744
22,U7A U53A A69C,0.545
23,U7A A20U C55A C66U,0.894
24,A14G A21C C30G A57G,≤ 0.5

row,Variant,yeast fitness
1,C5A U13G C24G C31A C62U C66U,≤ 0.5
2,U2C C11A C34G G51A,≤ 0.5
3,C22U C24U C33U A40U,≤ 0.5
4,C31A A40G A43C G44A,≤ 0.5
5,A36U C49G U54C,0.66
6,A15G G23C G38C G52C C66A,≤ 0.5
7,A15U A21C C24G C29U A42C C55A,≤ 0.5
8,G48C G67A,0.873
9,G9A C46G C49U A69U,1.11
10,C34G U64G,0.518
11,U7G G10C C33U U53G C60A G68U A69C,0.776
12,C11G U28C,0.653
13,U7C A20G A40U,0.597
14,C4U G10C G48C G63C G67A,≤ 0.5
15,G17A A20G C34U C55G,≤ 0.5
16,A40U G67A A70C,0.572
17,G51A G52U C62A,≤ 0.5
18,G9C C46A,0.893
19,C4A G6C C55U,≤ 0.5
20,U28A C55U,0.739
21,U2C A37G C49G A57U G68C A70G,≤ 0.5
22,A37G G44C,0.809
23,C11G A14C G23C G41C C61A,≤ 0.5
24,C4U A37C G50C A57G,≤ 0.5

row,Variant,yeast fitness
1,C31U U53G C61G A70U,≤ 0.5
2,A40C A57U G58A,0.644
3,G9C A57G U59A,≤ 0.5
4,A21G G39C C46G,0.627
5,U13G A15C C30G C34A U35A U53C A57U C60G,0.564
6,A21C C30U A45G,≤ 0.5
7,A20C G41C A42C G56A U64C,≤ 0.5
8,G18A U19C C27G C61A U64G C66U,≤ 0.5
9,C4U C24A C30G A65U C66A,≤ 0.5
10,C55A A57G U64A,≤ 0.5
11,G38A U54C,0.72
12,U16C G17C A21C C66U G68A,≤ 0.5
13,U28A A65G,0.791
14,U2C C27U,0.881
15,C5A C27U A37U,≤ 0.5
16,C5G A20U,0.621
17,U26C U35C U64G A65G C66G,≤ 0.5
18,U8A C11U C46U,≤ 0.5
19,U8A A45G C61G C62U,≤ 0.5
20,A21U C30U U32A G68C,≤ 0.5
21,C29U G38A G48C C62G,0.525
22,C11G G25A C34G,≤ 0.5
23,U13C G41C,0.761

# — the RNAGym collection of RNA variant scans (doi:10.1126/science.aae0568)
